Source: PubChem BioAssay (several laboratories)
MT1-MMP act inh: MT1-MMP (human) activation inhibition; HT1080 RFP-PRO-GFP cells, GFP/RFP ratio fluorescence, overnight; percent of plate control window, DMSO zero; GFP/RFP ratio change, % at 20 µM; 360,000 compounds, 0.061% hits; AID 651647;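 active = GFP/RFP ratio change of at least 30% with cell ATP level not reduced by more than half and red fluorescence within 50% of control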
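Assay system: HT1080 RFP-PRO-GFP cells | Dosing: 20 µM single dose, 1% DMSO | Incubation: Cells overnight before dosing, compound overnight, 37 °C, 5% CO2 | Evaluation: GFP/RFP fluorescence ratio | Control set: DMSO-only wells and HT1080 RFP-L50D-GFP cell wells as references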
SKN-1 block: inhibitors of C. elegans SKN-1; 360,000 compounds, 0.49% hits; C. elegans VP596 Pgst-4::GFP/RFP ratio, acrylamide-induced, 24 h; inhibition, % at 21.8 µM;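 active = interference check ratio from 0.5 to 1.5 plus GFP to RFP signal ratio inhibition reaching or exceeding a fixed threshold, cut at about 30% in these data, passing the limit was not always enough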
MsrA inh: bovine MsrA inhibition | purified bovine MsrA, absorbance read-out | inhibition, % at 15.5 µM | 360,000 compounds, 0.75% hits; in the data active = inhibition above about 4.5%
MIN6 prolif: MIN6 beta-cell proliferation induction; AID 2380; 330,000 compounds, 0.29% hits; MIN6 cells proliferation, ATPlite luminescence, 48 h; cells starved in 0.2% serum; 100% = growth in 10% serum; proliferation, % at 10 µM;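 active = compounds whose signal lies at least 3.5 SD above the mean of all wells on their plate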
MsrA act: activates bovine MsrA enzyme | 360,000 compounds, 0.3% hits | purified bovine MsrA, absorbance read-out | activation, % at 10.6 µM; in the data active = activation above about 7.5%
DAGLB inh: diacylglycerol lipase beta (human) inhibition; Q8NCG7; HEK293T DAGLB membrane lysate, EnzChek fluorogenic substrate; inhibition, % at 5.17 µM; 340,000 compounds, 0.059% hits; AID 504411; in the data active = inhibition above about 34%
Target sequence (Q8NCG7 whole entry, looked up): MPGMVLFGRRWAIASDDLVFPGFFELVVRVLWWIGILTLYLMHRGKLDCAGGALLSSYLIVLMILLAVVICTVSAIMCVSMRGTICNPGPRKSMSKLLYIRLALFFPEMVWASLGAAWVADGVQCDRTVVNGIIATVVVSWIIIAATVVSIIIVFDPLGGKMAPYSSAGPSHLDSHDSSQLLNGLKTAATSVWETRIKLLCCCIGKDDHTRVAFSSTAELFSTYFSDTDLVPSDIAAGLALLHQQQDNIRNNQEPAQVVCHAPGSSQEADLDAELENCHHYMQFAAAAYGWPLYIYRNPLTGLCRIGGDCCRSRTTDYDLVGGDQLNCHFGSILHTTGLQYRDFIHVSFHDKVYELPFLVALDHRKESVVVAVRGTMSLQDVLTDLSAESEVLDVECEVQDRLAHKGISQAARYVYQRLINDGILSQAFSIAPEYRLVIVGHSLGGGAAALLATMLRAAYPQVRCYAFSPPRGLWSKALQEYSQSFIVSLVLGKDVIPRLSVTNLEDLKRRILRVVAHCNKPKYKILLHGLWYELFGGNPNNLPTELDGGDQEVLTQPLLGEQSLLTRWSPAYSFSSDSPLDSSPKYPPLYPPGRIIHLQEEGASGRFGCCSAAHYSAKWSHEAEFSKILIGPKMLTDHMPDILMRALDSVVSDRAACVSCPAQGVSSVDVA
Of the large screens only hits and unclear results are named; the others gave an inactive call. Sampled rows, rich in hits. Any-hit rate of the full collection: about 1.8%.

O=C(CN1CCOCC1)N/N=C/C=C/c1ccccc1	MIN6 prolif 8.9
CC(=O)c1ccc(OCCCOc2cccc3cccnc23)cc1	none
Brc1ccc(-c2cn3ccccc3n2)s1	SKN-1 block 83.8
CN(C)c1ccc(CN(C(=O)COc2ccc(F)cc2)C2CCS(=O)(=O)C2)cc1 (stereo not drawn)	MsrA act 8.2 (no result: MsrA inh)
O=C1c2ccccc2OC2(C=Cc3ccccc3O2)N1Cc1ccccc1 (stereo not drawn)	SKN-1 block 39.9
CC(C)(C)N=C1NN=C(c2ccc(Cl)cc2)CS1	SKN-1 block 50.6
COc1ccc2c(c1)CC/C(=C/c1ccco1)C2=O	SKN-1 block 59.6
O=S1(=O)N=C(N(CCO)/N=C/c2ccc(Cl)cc2)c2ccccc21	none
O=C(Nc1ccc(O)cc1)c1cc2ccccc2c(=O)s1	MsrA inh 4.7
CCCn1nc([N+](=O)[O-])c(C(C#N)c2nc3ccccc3o2)c(Cl)c1=O (stereo not drawn)	DAGLB inh 69.9
Cc1ccc(-c2nnn(CC(=O)NCC3COCCO3)n2)o1 (stereo not drawn)	SKN-1 block 42
CC1=NN(Cc2ccccc2)C(=O)/C1=C\c1ccc(N(C)C)cc1	SKN-1 block 34.0
COC(CNC(=O)c1ccc2c3c(onc13)-c1ccccc1C2=O)OC	MT1-MMP act inh 34.1
Oc1ccccc1N=N/C(=N/Nc1ccccc1O)c1ccccc1	none
CCOc1ccc(-n2c(N)c(C(=O)NCc3cccnc3)sc2=S)cc1	none
Cc1cccc(N2CCN(C(=O)c3ccc4c(=O)[nH]c5c(C(=O)NC6CCCC6)sc(=S)n5c4c3)CC2)c1C	none (no result: MT1-MMP act inh, SKN-1 block, MIN6 prolif, MsrA act, DAGLB inh)
O=S1(=O)c2cc(Cl)ccc2N2CCC[C@@H]2CN1Cc1ccc(Cl)c(Cl)c1	none (no result: MT1-MMP act inh, SKN-1 block, MIN6 prolif, MsrA act, DAGLB inh)
CC(C)OC(=O)n1c(=S)oc2ccccc21	none
CCN1CCN(C(=O)C2CCCN(S(=O)(=O)c3cccc4nsnc34)C2)CC1 (stereo not drawn)	none
O=C(CSc1nc(O)cc(=O)[nH]1)Nc1ccc2c(c1)CCC2	SKN-1 block 45.6
CN1C=CC(=O)[C@@H](O)[C@H]1c1ccccc1Br	none (no result: MIN6 prolif)
COCCn1c(CCC(=O)O)nc2c1c(=O)[nH]c(=O)n2CC(C)C	SKN-1 block 32.5
CCN1/C(=C/c2ccc3ccccc3[n+]2CC)C=Cc2ccccc21	none
COc1ccc(N2C(=NC(=O)C3CCCCC3)SC3CS(=O)(=O)CC32)cc1Cl (stereo not drawn)	none
Cc1ccc(/C=N/N=C/c2ccc(C)cc2)cc1	none
N/C(=N\OC(=O)c1cccs1)c1ccc(Cl)cc1	SKN-1 block 52.2 (no result: DAGLB inh)
S=C(NCc1ccccc1)C(=S)NCc1ccccc1	SKN-1 block 38.4 (no result: MIN6 prolif)
COC(=O)C1=C(C)N(Cc2ccccc2C(F)(F)F)C(=NCc2ccccc2)NC1c1ccc(F)cc1 (stereo not drawn)	none (no result: MT1-MMP act inh, SKN-1 block, MIN6 prolif, MsrA act, DAGLB inh)
CC(C)[C@H](NC(=O)c1ccc(Cl)c(Cl)c1)C(=O)N1CCC[C@H]1C(=O)NCc1ccccc1	none (no result: MT1-MMP act inh, SKN-1 block, MIN6 prolif, MsrA act, DAGLB inh)
Cc1ccc(-n2ncc(-c3n[nH]c(=S)o3)c2N)cc1C	none (no result: MIN6 prolif)
C#CCSc1nnc(-c2cccc3ccccc23)o1	SKN-1 block 82
COc1ccc(NC(=O)/C(C#N)=C/c2cc(C)n(-c3ccc(N4CCOCC4)c([N+](=O)[O-])c3)c2C)cc1	none
O=S1(=O)N=C(N/N=C/c2ccccn2)c2ccccc21	none
Cc1cc2ccccc2n1CCNC(=O)c1ccccc1	SKN-1 block 47.8
Clc1ccc(-c2nnnn2-c2ccc(Cl)c(Cl)c2)cc1Cl	MsrA inh 15.6
CN1/C(=C\C(=O)COC(=O)CNC(=O)c2ccc3ccccc3c2)C(C)(C)c2ccccc21	SKN-1 block 40
Nc1ncc(-c2ccc(-c3ccccc3)cc2F)cc1-c1ccccc1F	SKN-1 block 40.4 (no result: MIN6 prolif, DAGLB inh)
CCOC(=O)C1=NN(c2ccccc2)C(=O)/C1=C\c1ccc(N(C)C)cc1	none
Cc1cnc(C(=O)N(CCCn2ccnc2)C2C(=O)Nc3ccccc3N=C2c2ccccc2)cn1 (stereo not drawn)	SKN-1 block 37 (no result: MIN6 prolif, DAGLB inh)
CCCCCCCCN1C(=O)[C@@H](CC(=O)NCCc2ccccc2OC)C[C@@]2(C(=O)OC)C1=C[C@H](C1CCCC1)O[C@@H]2C	none (no result: MT1-MMP act inh, SKN-1 block, MIN6 prolif, MsrA act, DAGLB inh)
